ChEMBL document CHEMBL1138855, “Topomimetics of amphipathic beta-sheet and helix-forming bactericidal peptides neutralize lipopolysaccharide endotoxins” (J Med Chem, 2006)
Activity calls are given as the source filed them. The rule behind the calls is not given here.

Experiments:
Salmonella typhimurium [1] = assay: Antibacterial activity against Salmonella Typhimurium assessed as LPS neutralisation by LAL assay at 5 uM; format: functional, organism-based; details: Salmonella enterica subsp. enterica serovar Typhimurium
Escherichia coli [2] = assay: Antibacterial activity against Escherichia coli 055:B5 assessed as LPS neutralisation at 5 uM by LAL assay; format: functional, organism-based
Pseudomonas aeruginosa [3] = assay: Antibacterial activity against Pseudomonas aeruginosa assessed as LPS neutralisation at 5 uM by LAL assay; format: functional, organism-based
Escherichia coli [4] = assay: Antibacterial activity against Escherichia coli 0111:B4 assessed as LPS neutralisation at 5 uM by LAL assay; format: functional, organism-based
Klebsiella pneumoniae [5] = assay: Antibacterial activity against Klebsiella pneumoniae assessed as LPS neutralisation by LAL assay at 5 uM; format: functional, organism-based
Escherichia coli [6] = assay: Antibacterial activity against Escherichia coli 0111:B4 assessed as LPS neutralisation by LAL assay; format: functional, organism-based
In short: (§1)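 LPS was used at 0.04 units: 0.01 ng for E. coli 055:B5, 0.01 ng for E. coli 0111:B4, 0.003 ng for K. pneumoniae, 0.01 ng for P. aeruginosa, 0.03 ng for S. typhimurium and 0.03 ng for S. marcescens. IC50 came from sigmoidal fits of dose-response curves.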

Salmonella typhimurium [7] = assay: Antibacterial activity against Salmonella Typhimurium assessed as LPS neutralisation by LAL assay; format: functional, organism-based, Salmonella enterica subsp. enterica serovar Typhimurium; details: Salmonella enterica; in short: as §1
Klebsiella pneumoniae [8] = assay: Antibacterial activity against Klebsiella pneumoniae assessed as LPS neutralisation by LAL assay; format: functional, organism-based; in short: as §1
Escherichia coli [9] = assay: Antibacterial activity against Escherichia coli 055:B5 assessed as LPS neutralisation by LAL assay; format: functional, organism-based; in short: as §1
Pseudomonas aeruginosa [10] = assay: Antibacterial activity against Pseudomonas aeruginosa assessed as LPS neutralisation by LAL assay; format: functional, organism-based; in short: as §1
Mus musculus [11] = assay: Survival of Escherichia coli 055:B5 LPS-challenged C57/BL6 mouse at 50 mg/kg, ip after 120 hrs relative to control; format: functional; details: route intraperitoneal
In short: (§2)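 Male C57/BL6 mice (n = 4–8/group) received a lethal LPS dose: 500 µg for E. coli 0111:B4, 600 µg for E. coli 055:B5 and 600 µg for Salmonella. LPS was premixed with compound in 2% DMSO v/v for 30 min, then injected i.p. Controls got DMSO alone or compound alone. Survival was followed for up to 120 h, and mean survival time was compared by Student's t-test.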

Mus musculus [12] = assay: Survival of Escherichia coli 055:B5 LPS-challenged C57/BL6 mouse at 5 mg/kg, ip after 120 hrs relative 10 control; format: functional, organism-based; design: dose 5 mg/kg; in short: as §2
Mus musculus [13] = assay: Survival of Salmonella LPS-challenged C57/BL6 mouse at 50 mg/kg, ip after 120 hrs relative to control; format: functional; details: route intraperitoneal; in short: as §2
Serratia marcescens [14] = assay: Antibacterial activity against Serratia marcescens assessed as LPS neutralisation by LAL assay; format: functional, organism-based; in short: as §1
Mus musculus [15] = assay: Survival of Escherichia coli 0111:B4 LPS-challenged C57/BL6 mouse at 50 mg/kg, ip after 120 hrs relative to control; format: functional; details: route intraperitoneal; in short: as §2
Serratia marcescens [16] = assay: Antibacterial activity against Serratia marcescens assessed as LPS neutralisation by LAL assay at 5 uM; format: functional, organism-based

| Structure (SMILES) | Activity (Salmonella typhimurium [1]) | Activity (Escherichia coli [2]) | Activity (Pseudomonas aeruginosa [3]) | Activity (Escherichia coli [4]) | Activity (Klebsiella pneumoniae [5]) | IC50 (Escherichia coli [6]) | IC50 (Salmonella typhimurium [7]) | IC50 (Klebsiella pneumoniae [8]) | IC50 (Escherichia coli [9]) | IC50 (Pseudomonas aeruginosa [10]) | survival at 50 mg/kg (Mus musculus [11]) | Activity (Mus musculus [12]) | survival at 50 mg/kg (Mus musculus [13]) | IC50 (Serratia marcescens [14]) | survival at 50 mg/kg (Mus musculus [15]) | Activity (Serratia marcescens [16]) |
| --- | --- | --- | --- | --- | --- | --- | --- | --- | --- | --- | --- | --- | --- | --- | --- | --- |
| CC(C)(C)c1cc2c(OCC(=O)NCCCn3cncn3)c(c1)Cc1cc(C(C)(C)C)cc(c1OCC(=O)NCCCn1cncn1)Cc1cc(C(C)(C)C)cc(c1OCC(=O)NCCCn1cncn1)Cc1cc(C(C)(C)C)cc(c1OCC(=O)NCCCn1cncn1)C2 | inactive | inactive | inactive | inactive | inactive |  |  |  |  |  |  |  |  |  |  |  |
| CCCc1cc2c(OCC(=O)NCCN(C)C)c(c1)Cc1cc(CC(C)C)cc(c1OCC(=O)NCCN(C)C)Cc1cc(CCC)cc(c1OCC(=O)NCCN(C)C)Cc1cc(CC(C)C)cc(c1OCC(=O)NCCN(C)C)C2 |  |  |  |  |  | 3700 nM | 3100 nM | 2100 nM | 3800 nM | > 5000 nM |  |  |  |  |  |  |
| CC(C)(C)c1cc2c(O)c(c1)Cc1cc(C(C)(C)C)cc(c1OCCNC(=N)N)Cc1cc(C(C)(C)C)cc(c1O)Cc1cc(C(C)(C)C)cc(c1OCCNC(=N)N)C2 |  |  | inactive |  | inactive |  | 4400 nM |  | > 5000 nM |  |  |  |  |  |  |  |
| CC(C)Cc1cc2c(OCC(=O)NCCN(C)C)c(c1)Cc1cc(CC(C)C)cc(c1OCC(=O)NCCN(C)C)Cc1cc(C(C)C)cc(c1OCC(=O)NCCN(C)C)Cc1cc(CC(C)C)cc(c1OCC(=O)NCCN(C)C)C2 |  |  |  |  |  | 3100 nM | 400 nM | 1000 nM | 6 nM | 4200 nM | 60% | inactive | 80% |  |  |  |
| CC(C)(C)c1cc2c(OCC(=O)NCCN)c(c1)Cc1cc(C(C)(C)C)cc(c1OCC(=O)NCCN)Cc1cc(C(C)(C)C)cc(c1OCC(=O)NCCN)Cc1cc(C(C)(C)C)cc(c1OCC(=O)NCCN)C2 |  |  |  |  |  | 1600 nM | 600 nM | 300 nM | 900 nM | 800 nM |  |  |  | 1500 nM |  |  |
| CN(C)CCNC(=O)COc1c2cc(C(C)(C)C)cc1Cc1cc(C(C)(C)C)cc(c1OCC(=O)NCCN(C)C)Cc1cc(C(C)(C)C)cc(c1OCC(=O)NCCN(C)C)Cc1cc(C(C)(C)C)cc(c1OCC(=O)NCCN(C)C)C2 |  |  |  |  |  | 1400 nM | 600 nM | 1500 nM | > 5000 nM | > 5000 nM |  |  |  | 3400 nM |  |  |
| NCCNC(=O)COc1c2cccc1Cc1cccc(c1O)Cc1cccc(c1OCC(=O)NCCN)Cc1cccc(c1O)C2 |  |  | inactive | inactive | inactive |  | > 5000 nM |  | > 5000 nM |  |  |  |  |  |  |  |
| CC(C)(C)c1cc2c(OCCCCN)c(c1)Cc1cc(C(C)(C)C)cc(c1OCCCCNC(=N)N)Cc1cc(C(C)(C)C)cc(c1OCCCCNC(=N)N)Cc1cc(C(C)(C)C)cc(c1OCCCCNC(=N)N)C2 |  |  |  |  |  | 400 nM | 600 nM | 500 nM | 100 nM | 800 nM |  |  |  | 3200 nM |  |  |
| CC(C)CCOc1c2cc(CCC(=O)NCCN(C)C)cc1Cc1cc(CCC(=O)NCCN(C)C)cc(c1OCCC(C)C)Cc1cc(CCC(=O)NCCN(C)C)cc(c1OCCC(C)C)Cc1cc(CCC(=O)NCCN(C)C)cc(c1OCCC(C)C)C2 |  |  | inactive |  |  | > 5000 nM | 3200 nM | 2400 nM | > 5000 nM |  |  |  |  |  |  |  |
| CC(C)(C)c1cc2c(OCCCCNC(=N)N)c(c1)Cc1cc(C(C)(C)C)cc(c1OCCCCNC(=N)N)Cc1cc(C(C)(C)C)cc(c1OCCCCNC(=N)N)Cc1cc(C(C)(C)C)cc(c1OCCCCNC(=N)N)C2 |  |  |  |  |  | 700 nM | 600 nM | 1000 nM | 40 nM | 1500 nM | 40% | inactive | 60% |  | 100% |  |
| CN(C)CCNC(=O)COc1c2cccc1Cc1cccc(c1OCC(=O)NCCN(C)C)Cc1cccc(c1OCC(=O)NCCN(C)C)Cc1cccc(c1OCC(=O)NCCN(C)C)C2 [OTX-008] | inactive |  | inactive |  |  | > 5000 nM |  | 1500 nM | 3400 nM |  |  |  |  | > 5000 nM |  |  |
| CC(C)CCOc1c2cccc1Cc1cc(CCC(=O)O)cc(c1O)Cc1cccc(c1OCCC(C)C)Cc1cc(CCC(=O)O)cc(c1O)C2 | inactive |  | inactive |  | inactive | > 5000 nM |  |  | > 5000 nM |  |  |  |  |  |  |  |
| CN(C)CCNC(=O)COc1c2cccc1Cc1cccc(c1O)Cc1cccc(c1OCC(=O)NCCN(C)C)Cc1cccc(c1O)C2 |  |  | inactive |  | inactive | > 5000 nM | > 5000 nM |  | > 5000 nM |  |  |  |  |  |  |  |
| CC(C)(C)c1cc2c(OCc3cn(CCN)nn3)c(c1)Cc1cc(C(C)(C)C)cc(c1OCc1cn(CCN)nn1)Cc1cc(C(C)(C)C)cc(c1OCc1cn(CCN)nn1)Cc1cc(C(C)(C)C)cc(c1OCc1cn(CCN)nn1)C2 |  |  |  |  |  | 2200 nM | 1100 nM | 1000 nM | 50 nM | 2600 nM |  | inactive | 100% | > 5000 nM | 25% |  |
| CC(C)CCOc1c2cccc1Cc1cc(CCCOP(=O)(O)O)cc(c1O)Cc1cccc(c1OCCC(C)C)Cc1cc(CCCOP(=O)(O)O)cc(c1O)C2 | inactive |  | inactive | inactive | inactive |  |  |  | > 5000 nM |  |  |  |  |  |  |  |
| CCCc1cc2c(OCC(=O)NCCN(C)C)c(c1)Cc1cc(CCC)cc(c1OCC(=O)NCCN(C)C)Cc1cc(CCC)cc(c1OCC(=O)NCCN(C)C)Cc1cc(CCC)cc(c1OCC(=O)NCCN(C)C)C2 |  |  | inactive |  |  | > 5000 nM | 4100 nM | 80 nM | 4400 nM |  |  |  |  |  |  |  |
| C=CCc1cc2c(OCC(=O)NCCN(C)C)c(c1)Cc1cc(CC(=C)C)cc(c1OCC(=O)NCCN(C)C)Cc1cc(CC=C)cc(c1OCC(=O)NCCN(C)C)Cc1cc(CC(=C)C)cc(c1OCC(=O)NCCN(C)C)C2 |  |  |  |  | inactive | 4700 nM | > 5000 nM |  | 3600 nM | > 5000 nM |  |  |  |  |  |  |
| CC(C)(C)c1cc2c(O)c(c1)Cc1cc(C(C)(C)C)cc(c1OCCNC(=N)N)Cc1cc(C(C)(C)C)cc(c1O)Cc1cc(C(C)(C)C)cc(c1OCCN)C2 |  |  | inactive |  | inactive | > 5000 nM | 2600 nM |  | 4100 nM |  |  |  |  |  |  |  |
| CCCc1cc2c(OCC(=O)NCCN(C)C)c(c1)Cc1cc(CCC)cc(c1OCC(=O)NCCN(C)C)Cc1cc(CCC)cc(c1OCC(=O)NCCN(C)C)Cc1cc(OCC(=O)NCCN(C)C)cc(c1CCC)C2 |  |  | inactive |  |  | 2700 nM | 800 nM | 400 nM | 50 nM |  |  |  |  |  |  | inactive |
| CC(C)CCOc1c2cccc1Cc1cc(CCCOS(=O)(=O)O)cc(c1O)Cc1cccc(c1OCCC(C)C)Cc1cc(CCCOS(=O)(=O)O)cc(c1O)C2 | inactive |  | inactive |  |  | 5000 nM |  | 2100 nM | 5000 nM |  |  |  |  | 4200 nM |  |  |
| N=C(N)NCCOc1c2cccc1Cc1cccc(c1O)Cc1cccc(c1OCC(=O)NC(=N)N)Cc1cccc(c1O)C2 |  |  | inactive |  | inactive | 3900 nM | > 5000 nM |  | 4100 nM |  |  |  |  |  |  |  |
| CC(C)(C)c1cc2c(OCc3cn(CCN)nn3)c(c1)Cc1cc(C(C)(C)C)cc(c1OCc1cn(CCN)nn1)Cc1cc(OCc3cnnn3CCN)cc(c1C(C)(C)C)Cc1cc(C(C)(C)C)cc(c1OCc1cn(CCN)nn1)C2 | inactive |  |  |  |  | 1500 nM |  | 900 nM | 600 nM | 1000 nM |  |  |  |  |  | inactive |
| CC(C)(C)c1cc2c(OCCCCN)c(c1)Cc1cc(C(C)(C)C)cc(c1OCCCCN)Cc1cc(C(C)(C)C)cc(c1OCCCCN)Cc1cc(C(C)(C)C)cc(c1OCCCCN)C2 |  |  |  |  |  | 100 nM | 200 nM | 500 nM | 1300 nM | 500 nM |  |  |  | 4500 nM |  |  |
